High-throughput results (PubChem)
Hits are enriched below; roughly 1.7% of the tested compounds scored in any of these assays.
Keap1-Nrf2 PPI – Keap1-Nrf2 protein-protein interaction inhibitors, primary screen, biochemical, fluorescence polarization, single point. Kelch-like ECH-associated protein 1 (Homo sapiens), Q14145. Keap1 Kelch-Nrf2 peptide fluorescence polarization, 1536-well. inhibition, % at 9.4 µM. 340,000 tested, 0.15% active. AID 504523, 2011; in the data active = inhibition above about 12%;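 also: human Keap1 Kelch domain with fluorescein labeled Nrf2 9mer peptide probe; higher means more block of Keap1 binding to Nrf2 peptide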
CAL PDZ FP-1 – CAL PDZ peptide-binding inhibitors, primary screen, biochemical, fluorescence polarization, Cer-tagged CAL PDZ, HTS; Golgi-associated PDZ and coiled-coil motif-containing protein (Homo sapiens), Q9HD26; purified CAL PDZ, TMR-peptide fluorescence polarization, 1 h; inhibition, % at 20 µM; 330,000 tested, 0.02% active; AID 504414, 2011;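 active = highest replicate inhibition of at least 40%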
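Test system: purified CerCALP PDZ construct; Compound dosing: one concentration, 20 µM compound; Also added: TMR-labelled reporter peptide T*-PRC34 bound in PDZ groove; Read-out: inhibition from polarization loss; Controls: unlabelled peptide and DMSO controls; Signal: FP readout, S and P plane fluorescence; Incubation: 1 h at RT.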
LANA DNA inh – inhibitors of KSHV C-LANA binding to DNA, primary screen, biochemical, fluorescence polarization, FAM-LBS DNA, MBP-C-LANA, single point; Kaposi's sarcoma herpesvirus LANA C-terminal domain (residues 932-1162) DNA binding; inhibition, % at 9 µM; 340,000 tested, 0.078% active;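 active = highest replicate inhibition at or above 60% at 9 µM, even if other replicates fall short; inactive = all replicates below 60% inhibition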
A3A deaminase – APOBEC3A ssDNA deaminase inhibitors, primary screen, selectivity assay for APOBEC3G inhibitor project, biochemical, FAM/TAMRA oligo cleavage fluorescence | inhibition, % at 20 µM | DNA dC->dU-editing enzyme APOBEC-3A (Homo sapiens), P31941 | recombinant A3A, FAM/TAMRA ssDNA deamination fluorescence | 330,000 tested, 0.41% active;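 active = at least 40% inhibition at 20 µM here, with at most 30% in a related deaminase screen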
Target sequence (P31941 whole entry, looked up): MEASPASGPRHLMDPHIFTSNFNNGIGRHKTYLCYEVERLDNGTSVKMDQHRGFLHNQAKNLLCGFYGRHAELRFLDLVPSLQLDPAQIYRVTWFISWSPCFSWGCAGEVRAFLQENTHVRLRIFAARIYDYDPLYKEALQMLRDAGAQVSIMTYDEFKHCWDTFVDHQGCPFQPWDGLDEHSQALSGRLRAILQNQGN
CAL PDZ FP-2 – untagged CAL PDZ binding inhibitors, primary screen, biochemical, fluorescence polarization, HTS | Golgi-associated PDZ and coiled-coil motif-containing protein (Homo sapiens), Q9HD26 | purified CAL PDZ, TMR-peptide fluorescence polarization, 1 h | inhibition, % at 24.9 µM | 300,000 tested, 0.92% active | AID 602252, 2012;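 active = mean inhibition of at least 30% with at least half of replicates also reaching 30%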
A3G deaminase – APOBEC3G DNA deaminase inhibitors, primary screen, biochemical, fluorescence, single-stranded DNA substrate, uHTS | inhibition, % at 20 µM | AID 493012, 2011 | DNA dC->dU-editing enzyme APOBEC-3G (Homo sapiens), Q9HC16 | recombinant A3G, ssDNA deamination FAM/TAMRA fluorescence | 330,000 tested, 0.28% active;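 active = inhibition of at least 40% at 20 µM, with no more than 30% in the related APOBEC3A deaminase screen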
APOBEC3G confirm – APOBEC3G deaminase inhibitor retest, confirmation, biochemical, fluorescence, single-stranded DNA substrate, single concentration; inhibition, % at 20 µM; recombinant A3G ssDNA deaminase, UDG/FAM-TAMRA fluorescence; shares compounds with A3G deaminase; 890 tested, 72% active; AID 493152, 2011;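 active = inhibition reaching a set limit in any replicate at 20 µM, the limit being 80% of the first screen's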
UDG ctr A3G – E. coli UDG inhibitors, confirmation, counter-screen for APOBEC3G inhibitor project, biochemical, single concentration, fluorescence, FAM/TAMRA oligo. shares compounds with A3G deaminase. UDG counterscreen. inhibition, % at 20 µM. 710 tested, under 10 active. AID 504715, 2011;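 active = compounds giving 40% or more inhibition at 20 µM in any one of the three replicates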;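 also: inhibitors lower the FAM signal released by uracil excision and alkaline cleavage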
Target sequence (P12295 whole entry, looked up): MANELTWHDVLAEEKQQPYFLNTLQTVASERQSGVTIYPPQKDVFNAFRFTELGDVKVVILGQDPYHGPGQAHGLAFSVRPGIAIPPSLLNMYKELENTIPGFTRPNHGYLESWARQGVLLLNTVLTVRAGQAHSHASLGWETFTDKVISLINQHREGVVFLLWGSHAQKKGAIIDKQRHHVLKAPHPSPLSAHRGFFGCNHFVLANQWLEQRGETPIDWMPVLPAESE
Hits are given with their value; - = inactive; . = no result given.

SMILES	Keap1-Nrf2 PPI	CAL PDZ FP-1	LANA DNA inh	A3A deaminase	CAL PDZ FP-2	A3G deaminase	APOBEC3G confirm	UDG ctr A3G
Cc1ccc(/C=N/n2c(-c3ccco3)n[nH]c2=S)s1	-	-	-	-	-	40.7	74.8	-
CC1CCN(c2ccc3c(c2)S(=O)(=O)c2cccc(C(=O)NCc4cccc(F)c4)c2C3=O)CC1	-	-	-	-	-	-	.	.
S=c1[nH]nc(-c2ccco2)n1/N=C/C=C/c1ccco1	-	-	-	-	-	-	.	.
C=CCn1c(N2CCN(c3ccc(OC)cc3)CC2)nc2c1c(=O)[nH]c(=O)n2C	-	-	-	-	-	-	.	.
S=c1[nH]nc(-c2ccco2)n1/N=C/c1ccccc1Cl	-	-	-	-	-	44.7	37.3	-
O=C(Cc1cccs1)Nc1nnc(CCc2ccccc2)s1	-	-	-	-	-	-	.	.
N#Cc1cccc(N=c2ssnc2Cl)c1	-	-	-	-	-	74	88	-
CC(C)Cn1c(-c2ccccc2F)n[nH]c1=S	-	-	-	-	-	41.1	82.0	-
Cc1cc(C)c(C(=O)C(C)OC(=O)c2ccc(Cl)nc2)cc1C (centres undefined)	-	-	-	-	-	-	.	.
COc1cc(/C=N/n2cc(-c3ccccc3)[nH]c2=S)cc(OC)c1O	-	-	-	-	-	45.7	85.0	-
CC(C)c1ccc(N(C(=O)CNC(=O)c2ccco2)C(C(=O)NC2CCCC2)c2cccnc2)cc1 (centres undefined)	-	-	-	-	.	-	.	.
COc1cccc(/C=N/n2c(-c3cc(C)[nH]n3)n[nH]c2=S)c1O	-	-	-	-	-	52.7	84.8	-
O=c1c2ccccc2sn1-c1ccc(S(=O)(=O)N2CCCC2)cc1	-	-	-	-	-	77.9	82.5	.
COc1ccc(Cl)cc1NCCC(O)c1ccc(F)cc1 (centres undefined)	-	-	-	-	-	-	.	.
CC(/C=N/n1c(-c2cc(C)[nH]n2)n[nH]c1=S)=C\c1ccco1	-	-	-	-	-	60.8	72.8	-
CCOC(=O)c1c(NC(C)=O)sc2c1CCN(Cc1ccccc1)C2	-	-	-	-	.	-	.	.
Cc1ccc(OCCn2c(Br)nc3c2c(=O)n(C)c(=O)n3C)cc1	-	-	-	-	-	-	.	.
Clc1ccc(N/N=C/c2cccnc2)cc1	-	-	-	-	-	40	-	-
O=C(CN1C(=O)NC2(CCCC2)C1=O)Nc1cc(Cl)ccc1N1CCCCC1	-	-	-	-	-	-	.	.
Cc1cccc(C)c1NC(=O)CN(C)CC(=O)Nc1cc(Cl)ccc1C#N	-	-	-	-	-	-	.	.
CC(/C=N/n1c(-c2ccco2)n[nH]c1=S)=C\c1ccccc1	-	-	-	-	-	-	.	.
CC(/C=N/n1c(-c2ccccn2)n[nH]c1=S)=C\c1ccccc1	.	.	.	-	.	51	37	-
COc1cccc(/C=N/n2c(-c3n[nH]c4c3CCC4)n[nH]c2=S)c1O	-	-	-	-	-	66.3	82.0	-
CCn1c(/C=C/c2c[nH]c3ccccc23)nc2ccccc2c1=O	-	-	-	-	-	-	.	.
Cc1noc(C)c1COC(=O)c1cnc(Cl)c(Cl)c1	-	-	-	-	-	-	.	.
